Assay results from ChEMBL document CHEMBL1121414, “Central nervous system activity of 7-substituted 1-azaphenoxathiin analogues and their oxidation products” (1980).

Tests used:
Mus musculus = organism: Mus musculus; test: The compound was tested for antidepressant activity by its ability to reverse tetrabenazine induced ptosis in mice, perorally; format: functional; conditions: po
Summary of the method: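 Male albino CFI mice (18–22 g), groups of five, dosed po with test drug in methylcellulose suspension (initial screening dose 30 mg/kg). Tetrabenazine methanesulfonate 30 mg/kg was given ip 30 min later, and palpebral opening was scored after 30 min.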

Rattus norvegicus = test: The compound was tested for antidepressant activity by its ability to inhibit muricidal intraperitoneally; format: functional; conditions: ip
Summary of the method: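 Male Long-Evans rats (200–300 g), groups of five, given test drug ip as a methylcellulose suspension at an initial screening dose of 10 or 20 mg/kg. Mice were presented to the rats 30 min after dosing.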

| Structure (SMILES) | ED50 (Mus musculus) | ED50 (Rattus norvegicus) |
| --- | --- | --- |
| O=S1(=O)c2ccc(NO)cc2Oc2cccnc21 | 2 mg/kg | > 10 mg/kg |
| CN(C)CCCN1c2ccccc2CCc2ccccc21 [IMIPRAMINE] | 2 mg/kg | 20 mg/kg |
| NS(=O)(=O)c1ccc2c(c1)Oc1cccnc1S2 | > 30 mg/kg | 8 mg/kg |
| O=[N+]([O-])c1ccc2c(c1)Oc1cccnc1S2(=O)=O | 10 mg/kg | 12 mg/kg |
| COc1ccc2c(c1)Oc1cccnc1S2(=O)=O | > 30 mg/kg | > 10 mg/kg |
| Brc1ccc2c(c1)Oc1cccnc1S2 | > 30 mg/kg | > 10 mg/kg |
| O=[N+]([O-])c1ccc2c(c1)Oc1cccnc1S2 | > 30 mg/kg | 7 mg/kg |
| FC(F)(F)c1ccc2c(c1)Oc1cccnc1S2 | 16 mg/kg | > 10 mg/kg |
| Clc1ccc2c(c1)Oc1cccnc1S2 | > 30 mg/kg | > 10 mg/kg |
| c1ccc2c(c1)Oc1cccnc1S2 | 8 mg/kg | > 10 mg/kg |
| O=S1(=O)c2ccc(C(F)(F)F)cc2Oc2cccnc21 | 1 mg/kg | 17 mg/kg |
| COc1ccc2c(c1)Oc1cccnc1S2 | > 30 mg/kg | > 10 mg/kg |
| O=S1(=O)c2ccc(Br)cc2Oc2cccnc21 | 15 mg/kg | 7 mg/kg |
| O=S1(=O)c2ccc(Cl)cc2Oc2cccnc21 | 18 mg/kg | > 10 mg/kg |
| O=S1(=O)c2ccccc2Oc2cccnc21 | 12 mg/kg | > 10 mg/kg |
